Data from ChEMBL document CHEMBL6134793, “Synthesis and structure-activity study of the antimicrobial lipopeptide brevibacillin” (RSC Med Chem, 2024).
≈ marks a conversion by molar mass, not a printed value. Calls of active or inactive are those of the source. The rule behind the calls is not given here.

How the values were obtained:
[1] = test system: Clostridium perfringens; assay: Antimicrobial activity against Clostridium perfringens ATCC 3628 assessed as growth inhibition by microdilution assay; format: functional
Procedure, shortened: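 Broth microdilution: twofold serial peptide dilutions in reinforced clostridial medium (RCM), seeded with about 1 × 10^4 cfu per well, incubated 20 h at 37 °C. Working solution 512 μg mL−1 made from a 2 mg mL−1 stock in water with 10% DMSO. Growth read as absorbance at 595 nm. MIC taken as the lowest concentration giving complete inhibition of visible growth; run in triplicate.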

[2] = Hemolytic activity in human erythrocytes at 256 ug/ml measured after 1 hr by absorbance based assay relative to control; format: toxicity, cell-based, Erythrocyte; conditions: at 256 µg/mL, read-out: Activity
Procedure, shortened: (§1)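 Washed human donor erythrocytes at 1% hematocrit in PBS pH 7.4 exposed to twofold peptide dilutions (final 2–256 μg mL−1, up to 1% DMSO) for 1 h at 37 °C. After centrifugation, supernatant A405 read. % hemolysis relative to PBS (0%) and 1% Triton X-100 (100%). Triplicate; mean ± SEM.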

[3] = test system: Escherichia coli; assay: Antimicrobial activity against Escherichia coli ATCC 25922 assessed as growth inhibition by microdilution assay; format: functional
Procedure, shortened: (§2)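 Twofold serial microdilution of peptide (stocks 2 mg mL−1, diluted to 512 μg mL−1 in water with 10% DMSO) in strain medium, about 1 × 10^4 cfu per well. Media: TSB 20 h 37 °C (S. aureus, L. monocytogenes, B. subtilis, E. faecalis); LB 20 h 37 °C (P. aeruginosa, S. enterica, E. coli); Brucella 48 h 37 °C (C. coli). A595 read; MIC = lowest concentration with no visible growth; triplicate.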

[4] = Hemolytic activity in human erythrocytes at 128 ug/ml measured after 1 hr by absorbance based assay relative to control; format: toxicity, cell-based, Erythrocyte; conditions: at 128 µg/mL, read-out: Activity; procedure, shortened: as §1
[5] = test system: Bacillus subtilis; assay: Antimicrobial activity against Bacillus subtilis ATCC 23957 assessed as growth inhibition by microdilution assay; format: functional; procedure, shortened: as §2
[6] = Antimicrobial activity against Salmonella enterica serovar Newport ATCC 6962 assessed as growth inhibition by microdilution assay; format: functional, Salmonella enterica subsp. enterica serovar Newport; procedure, shortened: as §2
[7] = test system: Pseudomonas aeruginosa; assay: Antimicrobial activity against Pseudomonas aeruginosa ATCC […] assessed as growth inhibition at 128 ug/ml by radial diffusion assay; format: functional, organism-based; conditions: dose 128.0 µg/ml
Procedure, shortened: (§3)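 Agar well diffusion. Overnight cultures inoculated at 1% into 0.75% soft agar (TSB for S. aureus, LB for P. aeruginosa). Each well received 80 μL of peptide at 128 μg mL−1 in water with 10% DMSO; 10% DMSO served as negative control. Inhibition zone diameter scored after strain-specific incubation.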

[8] = test system: Enterococcus faecalis; assay: Antimicrobial activity against Enterococcus faecalis ATCC 29212 assessed as growth inhibition by microdilution assay; format: functional; procedure, shortened: as §2
[9] = test system: Staphylococcus aureus; assay: Antimicrobial activity against Staphylococcus aureus ATCC 6538 assessed as growth inhibition by microdilution assay; format: functional; procedure, shortened: as §2
[10] = test system: Listeria monocytogenes; assay: Antimicrobial activity against Listeria monocytogenes ATCC 19111 assessed as growth inhibition by microdilution assay; format: functional; procedure, shortened: as §2
[11] = Cytotoxicity against human Caco-2 cells assessed as inhibition of cell viability incubated for 48 hrs by Cell Titer GLO assay; format: toxicity, cell-based
Procedure, shortened: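 Caco-2 cells in DMEM with 10% FCS, seeded 25 000 per well, adhered overnight, then given peptide at 2–256 μg mL−1 in complete medium for 48 h at 37 °C, 5% CO2. Controls: cisplatin 125 μM; 0.1% DMSO medium. Viability by ATP luminescence (CellTiter-Glo) versus untreated cells; IC50 from dose–response; mean ± SEM of at least three independent experiments.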

[12] = test system: Campylobacter coli; assay: Antimicrobial activity against Campylobacter coli ATCC 33559 assessed as growth inhibition by microdilution assay; format: functional; procedure, shortened: as §2
[13] = test system: Pseudomonas aeruginosa; assay: Antimicrobial activity against Pseudomonas aeruginosa ATCC […] assessed as growth inhibition by microdilution assay; format: functional; procedure, shortened: as §2
[14] = test system: Staphylococcus aureus; assay: Antimicrobial activity against Staphylococcus aureus ATCC 6538 assessed as growth inhibition at 128 ug/ml by radial diffusion assay; format: functional, organism-based; conditions: dose 128.0 µg/ml; procedure, shortened: as §3
[15] = test system: Staphylococcus aureus; assay: Antimicrobial activity against Staphylococcus aureus ATCC 6538 assessed as diameter of growth inhibition at 128 ug/ml by radial diffusion assay; format: functional; conditions: dose 128 µg/ml; procedure, shortened: as §3
[16] = test system: Pseudomonas aeruginosa; assay: Antimicrobial activity against Pseudomonas aeruginosa ATCC […] assessed as diameter of growth inhibition at 128 ug/ml by radial diffusion assay; format: functional; conditions: dose 128 µg/ml; procedure, shortened: as §3

Row | Structure (SMILES) | MIC [1] | hemolysis at 1 h, 256 ug/ml [2] | MIC [3] | hemolysis at 1 h, 128 ug/ml [4] | MIC [5] | MIC [6] | growth inhibition (qualitative call) [7] | MIC [8] | MIC [9] | MIC [10] | IC50 at 48 h [11] | MIC [12] | MIC [13] | growth inhibition (qualitative call) [14] | Activity [15] | Activity [16]
1 | CC[C@H](NC(=O)[C@@H](NC(C)=O)[C@@H](C)CC)C(=O)N[C@@H](CC(C)C)C(=O)N[C@H](CCCN)C(=O)N[C@H](C(=O)N[C@H](C(=O)N[C@H](C(=O)N[C@H](CCCCN)C(=O)N[C@H](C(=O)N[C@H](C(=O)N[C@@H](CCCCN)C(=O)N[C@H](Cc1ccc(O)cc1)C(=O)N[C@@H](CC(C)C)C(=O)N[C@H](C(N)=O)C(C)C)C(C)C)C(C)C)C(C)C)[C@@H](C)CC)[C@@H](C)CC | > 128 mg/L | 38.2% | > 128 mg/L | 23.3% | > 128 mg/L | > 128 mg/L | inactive | > 128 mg/L | > 128 mg/L | > 128 mg/L | 14.9 mg/L (≈ 9.08 µM) | > 128 mg/L | > 128 mg/L | inactive |  | 
2 | CC[C@H](C)[C@H](O)C(=O)N[C@H](C(=O)N[C@@H](CC(C)C)C(=O)N[C@H](CCCN)C(=O)N[C@H](C(=O)N[C@H](C(=O)N[C@H](C(=O)N[C@H](CCCCN)C(=O)N[C@H](C(=O)N[C@H](C(=O)N[C@@H](CCCCN)C(=O)N[C@H](Cc1ccc(O)cc1)C(=O)N[C@@H](CC(C)C)C(=O)N[C@H](CO)C(C)C)C(C)C)C(C)C)C(C)C)[C@@H](C)CC)[C@@H](C)CC)[C@@H](C)O | 4 mg/L | 4.9% | 32 mg/L | 1.2% | 1 mg/L | > 128 mg/L |  | 16 mg/L | 2 mg/L | 4 mg/L | 32.2 mg/L (≈ 20.1 µM) | 16 mg/L | 2 mg/L |  | 11 mm | 12 mm
3 | CC[C@H](C)[C@H](O)C(=O)N[C@@H](CO)C(=O)N[C@@H](CC(C)C)C(=O)N[C@H](CCCN)C(=O)N[C@H](C(=O)N[C@H](C(=O)N[C@H](C(=O)N[C@H](CCCCN)C(=O)N[C@H](C(=O)N[C@H](C(=O)N[C@@H](CCCCN)C(=O)N[C@H](Cc1ccc(O)cc1)C(=O)N[C@@H](CC(C)C)C(=O)N[C@H](CO)C(C)C)C(C)C)C(C)C)C(C)C)[C@@H](C)CC)[C@@H](C)CC | 8 mg/L | 4.9% | 32 mg/L | 1.2% | 2 mg/L | > 128 mg/L |  | > 128 mg/L | 8 mg/L | 1 mg/L | 42.2 mg/L (≈ 26.6 µM) | 32 mg/L | 4 mg/L |  | 11 mm | 12 mm
4 | CC[C@H](C)[C@H](O)C(=O)N[C@@H](C)C(=O)N[C@@H](CC(C)C)C(=O)N[C@H](CCCN)C(=O)N[C@H](C(=O)N[C@H](C(=O)N[C@H](C(=O)N[C@H](CCCCN)C(=O)N[C@H](C(=O)N[C@H](C(=O)N[C@@H](CCCCN)C(=O)N[C@H](Cc1ccc(O)cc1)C(=O)N[C@@H](CC(C)C)C(=O)N[C@H](CO)C(C)C)C(C)C)C(C)C)C(C)C)[C@@H](C)CC)[C@@H](C)CC | 2 mg/L |  | 64 mg/L |  | 2 mg/L | > 128 mg/L |  | 4 mg/L | 2 mg/L | 1 mg/L | 13.5 mg/L (≈ 8.59 µM) | 8 mg/L | 1 mg/L |  | 11 mm | 12 mm
5 | CC[C@H](NC(=O)[C@@H](O)[C@@H](C)CC)C(=O)N[C@@H](CC(C)C)C(=O)N[C@H](CCCN)C(=O)N[C@H](C(=O)N[C@H](C(=O)N[C@H](C(=O)N[C@H](CCCCN)C(=O)N[C@H](C(=O)N[C@H](C(=O)N[C@@H](CCCCN)C(=O)N[C@H](Cc1ccc(O)cc1)C(=O)N[C@@H](CC(C)C)C(=O)N[C@H](C(N)=O)C(C)C)C(C)C)C(C)C)C(C)C)[C@@H](C)CC)[C@@H](C)CC | 8 mg/L | 38.2% | > 128 mg/L | 23.3% | 2 mg/L | > 128 mg/L |  | 64 mg/L | 2 mg/L | 2 mg/L | 11.3 mg/L (≈ 7.07 µM) | 16 mg/L | 2 mg/L |  | 7 mm | 7 mm
6 | C/C=C(/NC(=O)[C@@H](O)[C@@H](C)CC)C(=O)N[C@@H](CC(C)C)C(=O)N[C@H](CCCN)C(=O)N[C@H](C(=O)N[C@H](C(=O)N[C@H](C(=O)N[C@H](CCCCN)C(=O)N[C@H](C(=O)N[C@H](C(=O)N[C@@H](CCCCN)C(=O)N[C@H](Cc1ccc(O)cc1)C(=O)N[C@@H](CC(C)C)C(=O)N[C@H](CO)C(C)C)C(C)C)C(C)C)C(C)C)C(C)C)[C@@H](C)CC | 4 mg/L |  | 32 mg/L | 1.65% | 2 mg/L | > 128 mg/L |  | 16 mg/L | 4 mg/L | 1 mg/L | 25.7 mg/L (≈ 16.4 µM) | 16 mg/L | 2 mg/L |  | 11 mm | 12 mm
7 | CC[C@H](NC(=O)[C@@H](NC(C)=O)[C@@H](C)CC)C(=O)N[C@@H](CC(C)C)C(=O)N[C@H](CCCN)C(=O)N[C@H](C(=O)N[C@H](C(=O)N[C@H](C(=O)N[C@H](CCCCN)C(=O)N[C@H](C(=O)N[C@H](C(=O)N[C@@H](CCCCN)C(=O)N[C@H](Cc1ccc(O)cc1)C(=O)N[C@@H](CC(C)C)C(=O)N[C@H](CO)C(C)C)C(C)C)C(C)C)C(C)C)[C@@H](C)CC)[C@@H](C)CC | 2 mg/L | 38.2% | > 128 mg/L | 23.3% | 4 mg/L | > 128 mg/L |  | 32 mg/L | 2 mg/L | 2 mg/L | 17.6 mg/L (≈ 10.8 µM) | 16 mg/L | 2 mg/L |  | 7 mm | 7 mm
8 | C/C=C(/NC(=O)[C@@H](O)[C@@H](C)CC)C(=O)N[C@@H](CC(C)C)C(=O)N[C@H](CCCN)C(=O)N[C@H](C(=O)N[C@H](C(=O)N[C@H](C(=O)N[C@H](CCCCN)C(=O)N[C@H](C(=O)N[C@H](C(=O)N[C@@H](CCCCN)C(=O)N[C@H](Cc1ccc(O)cc1)C(=O)N[C@@H](CC(C)C)C(=O)N[C@H](CO)C(C)C)C(C)C)[C@@H](C)CC)C(C)C)[C@@H](C)CC)[C@@H](C)CC | 2 mg/L | 89.9% | 32 mg/L | 55% | 0.5 mg/L | 64 mg/L |  | 2 mg/L | 2 mg/L | 1 mg/L | 6.5 mg/L (≈ 4.07 µM) | 8 mg/L | 1 mg/L |  | 11 mm | 12 mm
9 | CC[C@H](C)[C@H](O)C(=O)N[C@H](C(=O)N[C@@H](CC(C)C)C(=O)N[C@H](CCCN)C(=O)N[C@H](C(=O)N[C@H](C(=O)N[C@H](C(=O)N[C@H](CCCCN)C(=O)N[C@H](C(=O)N[C@H](C(=O)N[C@@H](CCCCN)C(=O)N[C@H](Cc1ccc(O)cc1)C(=O)N[C@@H](CC(C)C)C(=O)N[C@H](CO)C(C)C)C(C)C)C(C)C)C(C)C)[C@@H](C)CC)[C@@H](C)CC)C(C)C | 4 mg/L | 84% | > 128 mg/L | 53.1% | 1 mg/L | > 128 mg/L |  | 4 mg/L | 1 mg/L | 1 mg/L | 8.3 mg/L (≈ 5.19 µM) | 8 mg/L | 1 mg/L |  | 7 mm | 7 mm
